Data published in ChEMBL document CHEMBL1155837 (Bioorg Med Chem Lett, 2008).

How the values were obtained:
[1] = Cytotoxicity against HEL cells assessed as alteration of cell morphology; format: cell-based; settings: human
In short: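 In HEL cells, the MCC is the minimal compound concentration producing a microscopically visible change in cell morphology.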

[2] = Cytotoxicity against HEL cells assessed as inhibition of cell proliferation; format: cell-based; settings: human
[3] = test system: Human alphaherpesvirus 2; assay: Antiviral activity against acyclovir-resistant HSV2 ACR in african green monkey Vero cells assessed as inhibition of virus plaque formation; format: functional, organism-based; settings: Human alphaherpesvirus 2, ACR
In short: (§1)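 Vero cells were grown to density in DMEM with 10% fetal bovine serum, L-glutamine, penicillin and streptomycin, then preincubated 30 min with drug and kept in drug throughout. They were infected with 100 pfu per well, adsorbed 45 min and overlaid with 1.2% Avicel in DMEM. After 3 days, plaques were stained with crystal violet and counted.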

[4] = test system: Human alphaherpesvirus 2; assay: Antiviral activity against acyclovir-sensitive HSV2 HG32 in african green monkey Vero cells assessed as inhibition of virus plaque formation; format: functional, organism-based; settings: Human alphaherpesvirus 2, HG32, Vero; in short: as §1
[5] = test system: Human alphaherpesvirus 3; assay: Antiviral activity against TK+ VZV OKA infected HEL cells assessed as reduction in virus plaque formation after 5 days; format: functional, organism-based; settings: Human alphaherpesvirus 3, OKA, 120 h
[6] = test system: Human alphaherpesvirus 3; assay: Antiviral activity against TK+ VZV YS infected HEL cells assessed as reduction in virus plaque formation after 5 days; format: functional, organism-based; settings: Human alphaherpesvirus 3, YS, 120 h
[7] = test system: Human alphaherpesvirus 3; assay: Antiviral activity against thymidine kinase deficient VZV YS/R infected HEL cells assessed as reduction in virus plaque formation after 5 days; format: functional, organism-based; settings: Human alphaherpesvirus 3, YS/R, 120 h
[8] = test system: Human alphaherpesvirus 1; assay: Antiviral activity against HSV1 KOS in HEL cells assessed as inhibition of virus induced cytopathicity within 48 hrs; format: functional, organism-based; settings: Human alphaherpesvirus 1, KOS
In short: (§2)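 Confluent HEL fibroblast cultures were inoculated with 100 CCID50 of virus per well. After 1 h adsorption, residual virus was removed and cells were incubated with serial dilutions of compound.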

[9] = test system: Human alphaherpesvirus 2; assay: Antiviral activity against HSV2 G in HEL cells assessed as inhibition of virus induced cytopathicity within 48 hrs; format: functional, organism-based; settings: Human alphaherpesvirus 2, strain G; in short: as §2
[10] = test system: Human alphaherpesvirus 3; assay: Antiviral activity against thymidine kinase deficient VZV 07/1 infected HEL cells assessed as reduction in virus plaque formation after 5 days; format: functional, organism-based; settings: Human alphaherpesvirus 3, 07/1, HEL, 120 h
[11] = test system: Human alphaherpesvirus 1; assay: Antiviral activity against acyclovir-resistant and thymidine kinase deficient HSV1 KOS in HEL cells assessed as inhibition of virus induced cytopathicity within 48 hrs; format: functional, organism-based; settings: Human alphaherpesvirus 1, KOS; in short: as §2
[12] = test system: Human alphaherpesvirus 2; assay: Antiviral activity against HSV2; format: functional, organism-based

| SMILES | MCC [1] [µM] | CC50 [2] [µM] | EC50 [3] [µM] | EC50 [4] [µM] | EC50 [5] [µM] | EC50 [6] [µM] | EC50 [7] [µM] | EC50 [8] [µM] | EC50 [9] [µM] | EC50 [10] [µM] | EC50 [11] [µM] | EC50 [12] [µM] |
| --- | --- | --- | --- | --- | --- | --- | --- | --- | --- | --- | --- | --- |
| Nc1nc2c(ncn2COCCO)c(=O)[nH]1 [ACYCLOVIR] | > 250 | 1350 | > 100 | 6 | – | – | – | – | – | – | – | – |
| C[C@H](NP(=O)(OCCOCn1cnc2c(=O)[nH]c(N)nc21)Oc1ccccc1)C(=O)OCc1ccccc1 (some centres not stated) | > 50 | > 100 | 15.5 | 20.3 | 0.72 | 1 | 0.59 | 0.9 | 1.4 | 1.8 | – | – |
| COC(=O)[C@H](C)NP(=O)(OCCOCn1cnc2c(=O)[nH]c(N)nc21)Oc1cccc2ccccc12 (some centres not stated) | > 50 | > 100 | 15 | 40.4 | 7.6 | 10.9 | 6.1 | – | – | 22 | 80 | – |
| C[C@H](NP(=O)(OCCOCn1cnc2c(=O)[nH]c(N)nc21)Oc1cccc2ccccc12)C(=O)OCc1ccccc1 (some centres not stated) | > 50 | 20 | 14.5 | 9.8 | 7.2 | 3.3 | – | – | – | 6.9 | 11 | – |
| COC(=O)[C@H](C)NP(=O)(OCCOCn1cnc2c(=O)[nH]c(N)nc21)Oc1ccccc1 (some centres not stated) | > 100 | 162 | 18.7 | 43.1 | 19 | 20 | 16 | – | 15 | 24 | 80 | ≥ 100 |
| Nc1nc2c(ncn2COCCOP(=O)(N[C@@H](Cc2ccccc2)C(=O)OCc2ccccc2)Oc2ccccc2)c(=O)[nH]1 (some centres not stated) | > 50 | 86.9 | 33.2 | 20.3 | 5.2 | 6.6 | 10 | – | 8 | 8.4 | > 100 | – |
